Most compounds without a hit are left out; they make up all but 3% or so of the library.
aDG glyco up: increases alpha dystroglycan glycosylation. Pro5-aDG cells, alpha-DG glycosylation AlphaScreen (IIH6); 0% Pro5, 100% B10-LARGE cell signal. activation, % at 10 µM. actives 0.22% (n = 360,000);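 active means activation of at least 8% versus controls, or a plate z-score of at least 8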;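 further: Pro5 are CHO cells carrying HIG-tagged alpha-DG that lacks glycosylation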
Hep lipid drop: hepatic lipid droplet formation modulation; AML12 mouse hepatocytes, oleate lipid droplets, BODIPY imaging; inhibition, % at 6.5 µM; actives 0.4% (n = 240,000);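 active means lipid droplet intensity inhibited by at least 50%, with more than 500 cells counted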
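Material – AML12 mouse liver cells · Also added – oleate loading, 100 µM · Compound dosing – 6.5 µM single-point dosing · Times – overnight treatment with compound plus oleate · Measured by – fluorescence imaging, 20x objective, two fields per well · Read-out – percent inhibition of filter-corrected integrated lipid droplet intensity per well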
GC-B act: GC-B (human) receptor activation; P20594; HEK293-GC-B cells, CNP EC30, cGMP TR-FRET; 0% at EC30 CNP, 100% saturating CNP; activation, % at 10 µM; actives 0.11% (n = 370,000); AID 1920062;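 active means activation at 10 µM reaching about 35% in either raw or pattern-adjusted values, limit read from the data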
GRIN3A LBD mod: NR3A (human) ligand-binding domain modulation; Tm shift relative to glycine control, % at 25 µM; NR3A LBD differential scanning fluorimetry, Tm shift; 0% = protein alone, 100% = glycine-bound protein; AID 1259313; actives 2.5% (n = 340,000);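 active means melting temperature shift of at least 10% of the positive control shift, at one fixed dose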
GC-A act: GC-A (human) enzyme activation. P16066. HEK293 GC-A cells, cGMP TR-FRET, EC30 ANP; 0% at EC30 ANP, 100% saturating ANP. activation, % at 10 µM. actives 0.14% (n = 370,000). AID 1671463; in the data active means activation above about 40%
JMJD2C inh: human JMJD2C demethylase inhibition | GST-JMJD2C(1-420) H3K9me3 demethylation, DELFIA europium | actives 0.069% (n = 330,000) | inhibition, % at 2.35 µM;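 active means more than half of a compound's replicate wells show inhibition beyond 50%, single wells judged on their own value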;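 further: signal counts dimethyl H3K9 product captured on neutravidin plate; 0% = median of DMSO wells and 100% = 0.3 times that DMSO median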
aDG glyco conf: alpha-DG glycosylation activation, confirmation; shares compounds with aDG glyco up; Pro5-aDG cells, IIH6 AlphaLISA; scaled to LARGE-overexpressing B10 cells as 100%; activation, % at 10 µM (by protocol); actives 17% (n = 600);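 active means activation of at least 7% in one or more replicates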;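 further: cells exposed to compound for two days before detection; 0% = DMSO-treated Pro5 cells and 100% = DMSO-treated B10-LARGE cells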
Active calls of the source: *; x = no result shown.

SMILES	aDG glyco up	Hep lipid drop	GC-B act	GRIN3A LBD mod	GC-A act	JMJD2C inh	aDG glyco conf
CC[C@]12c3[nH]c4ccccc4c3CCN1C(=O)C(CC(=O)NCCCn1ccnc1)C[C@@H]2C(=O)N1CCN(C(=O)c2ccco2)CC1 (stereo partly specified)	0	x	4	-2	2	-8	x
Cn1c(SCC(=O)N2CCCc3ccccc32)nnc1-c1ccccc1	3.7*	x	-5	0	-3	-3	0
Cc1ccc(OCCCCNC2CCCCC2)c(C)c1	6.9*	-45	-3	0	-6	-10	1
C/C(=N/Nc1nc(C)cc(C)n1)c1ccc(Br)cc1	2.2*	3	2	-1	0	-13	2
Cc1ccccc1-c1cccc([C@@H]2C[C@H]3[C@H](CON3C)CN2S(=O)(=O)c2ccccc2C)c1	6.0*	x	1	-2	-2	x	0
Oc1ccc(-c2nc3ncccn3c2Nc2ccc3c(c2)OCCO3)cc1	0	-7	22	-5	31	4	x
CN(C(=O)CSc1nnnn1-c1ccc(O)cc1)C1CCCCC1	-1	x	-2	-2	-3	2	x
O=C1C2CCC(C2)C1CN1CCOCC1 (stereo unspecified)	13*	x	1	0	1	x	-1
CCCCc1ccc(NC(=O)N2CCN(c3cc(C)nc4ccccc34)CC2)c(C)c1	3.3*	x	x	-2	x	-17	4
CN(CC#CC1=CCCCC1)/C(N)=N/C(=O)OCc1ccccc1	x	x	7	x	0	x	x
CCOc1ccc(N2CC(C(=O)N3CCN(c4ccccn4)CC3)CC2=O)cc1 (stereo unspecified)	10*	x	3	-1	-4	1	10*
CCN(CC)CCCN(C(=O)c1ccccc1F)c1nc(-c2ccc(OC)cc2)cs1	4.0*	2	-10	-1	-6	-4	2
COc1cccc(C(=O)Cn2c(=N)n(C)c3ccccc32)c1	7.5*	x	0	0	-2	-19	5.1*
CCCc1c(C(=O)N/N=C/c2c[nH]c3ccccc23)nnn1-c1nonc1N	0	x	0	x	4	x	x
